The source made the active and inactive calls. The rule behind the calls is not given here.
Experiments:
[1] = test system: SK-MEL-2; assay: Cytotoxicity against human SK-MEL-2 cells assessed as reduction in cell growth at 1 to 10 uM after 48 hrs by MTT assay relative to untreated control; type: functional; parameters: scale not given: the % may be the effect or the level left
Procedure, shortened: (§1)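 Melanoma lines grown at 37 °C in humidified 5% CO2: MDA-MB-435 in DMEM/Ham's F12 1:1 with 10% FCS and antibiotics, SK-MEL-2 in RPMI-1640 with 10% FCS. Cells plated 24 h, then exposed 48 h to 100–0.01 µM (dilutions from fresh 100 µM stock in medium). MTT 0.5 mg/mL added for 4 h, crystals dissolved in EtOH/DMSO 1:1, absorbance read at 540 nm. Mean ± SD of three independent experiments.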

[2] = test system: MDA-MB-435; assay: Cytotoxicity against human MDA-MB-435 cells assessed as reduction in cell growth at 1 to 10 uM after 48 hrs by MTT assay relative to untreated control; type: functional; parameters: scale not given: the % may be the effect or the level left; procedure, shortened: as §1
[3] = test system: MDA-MB-435; assay: Induction of apoptosis in human MDA-MB-435 cells assessed as stretched stress action fibres at 5 uM after 20 hrs by Hoechst 33342 staining-based […] microscopy; type: functional, cell-based
Procedure, shortened: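 MDA-MB-435 cells were grown for 24 h, then treated with or without 5 μM compound for 20 h. Cells were fixed for 20 min and permeabilised with 0.2% Triton X-100 for 4 min at room temperature. Actin was stained with a mouse anti-actin antibody and an Alexa Fluor 568 anti-mouse antibody, each for 1 h at RT. Nuclei were counterstained with Hoechst 33342, and cells were imaged by confocal microscopy.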

[4] = test system: MDA-MB-468; assay: Cytotoxicity against human MDA-MB-468 cells after 48 hrs by SRB assay; type: functional; conditions: MDA-MB-468, 48 h
Procedure, shortened: (§2)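 NCI-60 five-dose screen: cells exposed continuously for 48 h across 100 to 0.01 µM. Growth or viability estimated by sulforhodamine B protein staining, read spectrophotometrically against untreated controls; IC50 taken from the dose-response.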

[5] = test system: MDA-MB-435; assay: Cell cycle arrest in human MDA-MB-435 cells assessed as accumulation at subG1 phase at 5 uM after 48 hrs by propidium iodide staining-based FACS analysis (reference value: 0.1%); type: functional
[6] = Cytotoxicity against human Hs578T cells after 48 hrs by SRB assay; type: functional; conditions: Hs-578T
Procedure, shortened: (§3)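 NCI-60 five-dose testing, 100 to 0.01 µM, under a 48 h continuous-exposure protocol. Growth estimated by SRB protein assay, read spectrophotometrically against untreated controls; IC50 derived from the dose-response.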

[7] = test system: MDA-MB-435; assay: Cytotoxicity against human MDA-MB-435 cells at 5 uM by MTT assay; type: functional, cell-based; conditions: TDE = time-dependent effect
Procedure, shortened: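 MDA-MB-435 cells in DMEM/Ham's F12 (1:1) with 10% FCS, 37 °C, 5% CO2. Time course at a fixed 5 µM, incubated 8, 16, 24 or 48 h. Viability then read by MTT reduction (0.5 mg/mL, 4 h), formazan dissolved in EtOH/DMSO, absorbance at 540 nm, as percent living cells.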

[8] = test system: U-251; assay: Cytotoxicity against human U251 cells after 48 hrs by SRB assay; type: functional; conditions: U-251, 48 h
Procedure, shortened: (§4)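 NCI-60 five-dose mode on the full human tumour line panel. Concentrations ran from 100 to 0.01 µM with 48 h continuous exposure. Growth was estimated by SRB protein staining against untreated controls, and IC50 values were derived from the dose–response.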

[9] = test system: Malme-3M; assay: Cytotoxicity against human MALME-3M cells after 48 hrs by SRB assay; type: functional; procedure, shortened: as §3
[10] = test system: SK-OV-3; assay: Cytotoxicity against human SKOV3 cells after 48 hrs by SRB assay; type: functional; conditions: SK-OV-3, 48 h; procedure, shortened: as §4
[11] = test system: SK-MEL-2; assay: Cytotoxicity against human SK-MEL-2 cells assessed as cell growth at 10 uM after 48 hrs by MTT assay relative to untreated control; type: functional; conditions: SK-MEL-2, 48 h, read-out: Activity; procedure, shortened: as §1
[12] = test system: HOP-62; assay: Cytotoxicity against human HOP62 cells after 48 hrs by SRB assay; type: functional; conditions: HOP-62, 48 h; procedure, shortened: as §3
[13] = test system: SF-539; assay: Cytotoxicity against human SF539 cells after 48 hrs by SRB assay; type: functional; conditions: SF-539, 48 h; procedure, shortened: as §2
[14] = test system: ACHN; assay: Cytotoxicity against human ACHN cells after 48 hrs by SRB assay; type: functional; procedure, shortened: as §3
[15] = test system: MDA-MB-435; assay: Cytotoxicity against human MDA-MB-435 cells after 48 hrs by SRB assay; type: functional, cell-based; conditions: MDA-MB-435, 48 h; procedure, shortened: as §2
[16] = test system: OVCAR-3; assay: Cytotoxicity against human OVCAR3 cells after 48 hrs by SRB assay; type: functional; conditions: OVCAR-3, 48 h; procedure, shortened: as §2
[17] = test system: SK-MEL-2; assay: Cytotoxicity against human SK-MEL-2 cells after 48 hrs by SRB assay; type: functional; conditions: SK-MEL-2, 48 h; procedure, shortened: as §2
[18] = test system: PC-3; assay: Cytotoxicity against human PC3 cells after 48 hrs by SRB assay; type: functional; conditions: PC-3, 48 h; procedure, shortened: as §2
[19] = Cytotoxicity against human CAL-1 cells assessed as cell growth at 10 uM after 48 hrs by MTT assay relative to untreated control; type: functional; conditions: CAL1, 48 h, read-out: Activity
Procedure, shortened: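 CAL1 melanoma cells grown in DMEM with 2 mM L-glutamine and 10% FCS at 37 °C, 5% CO2. Seeded at 10^4 cells/well, grown 24 h, then treated 48 h across 100–0.01 μM (compounds dissolved in medium). Read-out: 0.5 mg mL⁻¹ MTT for 4 h, crystals dissolved in EtOH/DMSO 1:1, absorbance at 540 nm.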

[20] = test system: NCI-H460; assay: Cytotoxicity against human NCI-H460 cells after 48 hrs by SRB assay; type: functional; conditions: NCI-H460, 48 h; procedure, shortened: as §2
[21] = Cytotoxicity against human OVCAR5 cells after 48 hrs by SRB assay; type: functional; conditions: OVCAR-5, 48 h; procedure, shortened: as §2
[22] = test system: A549; assay: Cytotoxicity against human A549 cells after 48 hrs by SRB assay; type: functional; conditions: A549, 48 h; procedure, shortened: as §3
[23] = test system: DU-145; assay: Cytotoxicity against human DU145 cells after 48 hrs by SRB assay; type: functional; conditions: DU-145, 48 h; procedure, shortened: as §3
[24] = test system: SF-268; assay: Cytotoxicity against human SF268 cells after 48 hrs by SRB assay; type: functional; conditions: SF-268, 48 h; procedure, shortened: as §2
[25] = read-out: LC50 (the source's name)

C[C@@H]1NC(c2ccccc2)=Nc2nc3ccccn3c2C1=O
Activity [1]: 20%
Activity [2]: 20%
Activity [3]: inactive

C[C@@H]1NC(c2ccc(Br)cc2)=Nc2nc3ccccn3c2C1=O
GI50 [4]: 1.98 µM
TGI [4]: 5.12 µM
CC50 [4, 25]: > 100 µM
Activity [5]: 8.6%
GI50 [6]: 2.81 µM
TGI [6]: 52 µM
CC50 [6, 25]: > 100 µM
Activity [7]: tde
GI50 [8]: 6.64 µM
TGI [8]: > 100 µM
CC50 [8, 25]: > 100 µM
GI50 [9]: 15.2 µM
TGI [9]: > 100 µM
CC50 [9, 25]: > 100 µM
GI50 [10]: 4.41 µM
TGI [10]: > 100 µM
CC50 [10, 25]: > 100 µM
growth at 10 µM [11]: 32%
GI50 [12]: 5.75 µM
TGI [12]: > 100 µM
CC50 [12, 25]: > 100 µM
GI50 [13]: 7.98 µM
TGI [13]: 85.3 µM
CC50 [13, 25]: > 100 µM
GI50 [14]: 6.75 µM
TGI [14]: > 100 µM
CC50 [14, 25]: > 100 µM
GI50 [15]: 1.33 µM
IC50 [15]: 1.3 µM
LC50 [15]: > 100 µM
TGI [15]: 7.1 µM
GI50 [16]: 3.34 µM
TGI [16]: 17.8 µM
CC50 [16, 25]: > 100 µM
GI50 [17]: 15.7 µM
TGI [17]: > 100 µM
CC50 [17, 25]: > 100 µM
GI50 [18]: 5.7 µM
TGI [18]: > 100 µM
CC50 [18, 25]: > 100 µM
growth at 10 µM [19]: 12%
GI50 [20]: 3.06 µM
TGI [20]: > 100 µM
CC50 [20, 25]: > 100 µM
GI50 [21]: 23.5 µM
TGI [21]: > 100 µM
CC50 [21, 25]: > 100 µM
GI50 [22]: 6.7 µM
TGI [22]: > 100 µM
CC50 [22, 25]: > 100 µM
GI50 [23]: 23.2 µM
TGI [23]: > 100 µM
CC50 [23, 25]: > 100 µM
GI50 [24]: 17.2 µM
TGI [24]: > 100 µM
CC50 [24, 25]: > 100 µM

Source: ChEMBL document CHEMBL3124806, “Imidazopyridine-fused [1,3]-diazepinones: synthesis and antiproliferative activity” (Eur J Med Chem, 2014)
